Assay results gathered from unrelated publications.
Compare with care: the assays were run in different laboratories.
TACR1: Substance-P receptor (TACR1, Homo sapiens, UniProt P25103)
EAPA: Endothiapepsin (EAPA, Cryphonectria parasitica, UniProt P11838)
Tmem97: Sigma intracellular receptor 2 (Tmem97, Rattus norvegicus, UniProt Q5U3Y7)
Trypanothione synthetase: Trypanothione synthetase (Trypanosoma cruzi, UniProt Q9GT49)
HTR2C: 5-hydroxytryptamine receptor 2C (HTR2C, Homo sapiens, UniProt P28335)
SIK1: Serine/threonine-protein kinase SIK1 (SIK1, Homo sapiens, UniProt P57059)

Compound | target | assay | setting | inhibition [%]
O=C(c1ccc(Cl)cc1)N(Cc1ccccc1)C1CCCCC1 | TACR1 | cell-free assay | 10 µM | 15.1
FC(F)(F)c1ccc(-c2nnc(-c3cc4c(s3)CCCC4)o2)cn1 | 1-deoxy-D-xylulose-5-phosphate synthase (dxs, Deinococcus radiodurans, UniProt Q9RUB5) | enzyme activity, inhibitor | 120 µM | 0
NNC(COCc1ccccc1)c1nnnn1CCc1ccc(O)cc1 (stereo not shown) | EAPA | enzyme activity, inhibitor | 200 µM | 91.5
O=C1N=C(N2CCCCN2)S/C1=C\c1ccc(F)cc1O | Melatonin receptor type 1A (MTNR1A, Homo sapiens, UniProt P48039) | ligand displacement, radioligand | 10 µM | < 10
COc1cc2c(cc1OC)CN(C(C)CCc1ccc(O)cc1)CC2 (stereo not shown) | Tmem97 | ligand displacement, radioligand | 0.1 µM | 94
O=C(CN1C(=O)Cc2c([nH]c3ccc(Br)cc23)-c2ccc(Cl)cc21)Nc1ncco1 | Trypanothione synthetase | enzyme activity, inhibitor, absorbance | 30 µM | 6.9
CCN(Cc1ccccc1C(F)(F)F)C(=O)C1CCN(S(=O)(=O)c2ccc3[nH]ncc3c2)CC1 | TACR1 | ligand displacement, radioligand | 10 µM | 18
O=C(CN1C(=O)Cc2c([nH]c3ccc(Br)cc23)-c2ccc(Cl)cc21)NCCN1CCCCC1 | Trypanothione synthetase | enzyme activity, inhibitor, absorbance | 30 µM | 21.4
O=C(Nc1ccc(S(=O)(=O)N2CCC(Cl)CC2)cc1)c1ccc([N+](=O)[O-])o1 | TACR1 | ligand displacement, radioligand | 10 µM | 3
N#Cc1cc(Cn2c(N3CCCC3)nc3ccccc32)ccc1F | HTR2C | ligand displacement, radioligand | 10 µM | 14.4
C#CCOCCOCCOc1ccc2c3c1C1CCCC1N3CCNC2 (racemic) | HTR2C | ligand displacement, radioligand | 10 µM | 100
CN(C)C(=O)CN1C(=O)Cc2c([nH]c3ccc(Br)cc23)-c2ccc(Cl)cc21 | Trypanothione synthetase | enzyme activity, inhibitor, absorbance | 30 µM | 14.9
NNC(CCc1ccccc1)c1nnnn1Cc1ccc2c(c1)OCCO2 (stereo not shown) | EAPA | enzyme activity, inhibitor | 200 µM | 42.5
Oc1cccc(Nc2nc(-c3ccc(F)cc3F)cs2)c1 | B2 bradykinin receptor (BDKRB2, Homo sapiens, UniProt P30411) | cell-free assay | 10 µM | -68.7
CC1CNc2c(cccc2S(=O)(=O)N[C@@H](CCCNC(=N)N)C(=O)N2CC[C@@H](C)C[C@@H]2C(=O)O)C1 (stereo partly shown) | Prothrombin (F2, Bos taurus, UniProt P00735) | enzyme activity, inhibitor, fluorescence | 0.1 µg/mL | 94
O=C(CN1C(=O)Cc2c([nH]c3ccc(Br)cc23)-c2ccc(Cl)cc21)NCCN1CCOCC1 | Trypanothione synthetase | enzyme activity, inhibitor, absorbance | 30 µM | 11.3
C=CC1=C(C)C2=Cc3c(C=C)c(C)c4[n]3[Sn]([Cl])([Cl])[n]3c(c(C)c(CCC(=O)O)c3=CC3=NC(=C4)C(C)=C3CCC(=O)O)=CC1=N2 | Trypanothione synthetase | enzyme activity, inhibitor, absorbance | 25 µM | 18.7
CCCNc1nc2ccccc2n1Cc1ccc(Cl)cc1 | HTR2C | ligand displacement, radioligand | 10 µM | 80
COc1cc2c3c(c1OC)-c1cc4c(cc1CC3N(C)CC2c1ccccc1)OCO4 (stereo not shown) | HTR2C | ligand displacement, radioligand | 10 µM | < 50

Compound | target | assay | setting | inhibition [%]
CNC(=O)c1cc(Oc2ccc(NC(=O)Nc3ccc(Cl)c(C(F)(F)F)c3)cc2)ccn1 | SIK1 | enzyme activity, inhibitor | 0.3 µM | 4
CN(C)C1CCN(CC#Cc2nn(C3CCCC3)c3nc(NCc4ccccc4)ncc23)C1 (stereo not shown) | Serine/threonine-protein kinase PLK1 (PLK1, Homo sapiens, UniProt P53350) | enzyme activity, inhibitor, FRET | 10 µM | -5
O=C(c1ccc(F)cc1)N(Cc1ccccc1)C1CCCCC1 | B1 bradykinin receptor (BDKRB1, Homo sapiens, UniProt P46663) | cell-free assay | 10 µM | -7
NNC(COCc1ccccc1)c1nnnn1CC(=O)NCc1cccs1 (stereo not shown) | EAPA | enzyme activity, inhibitor | 200 µM | 51.9
CC(C)(C)NC(=O)CN1C(=O)Cc2c([nH]c3ccc(Br)cc23)-c2ccc(Cl)cc21 | Trypanothione synthetase | enzyme activity, inhibitor, absorbance | 30 µM | 5.8
Ic1cccc2cnccc12 | Poly [ADP-ribose] polymerase tankyrase-2 (TNKS2, Homo sapiens, UniProt Q9H2K2) | enzyme activity, inhibitor | 10 µM | 12
CC(Cc1ccc(C(C)(C)C)cc1)C(NN)c1nnnn1Cc1ccc2c(c1)OCO2 (stereo not shown) | EAPA | enzyme activity, inhibitor | 200 µM | 95.3
O=C(CN1C(=O)Cc2c([nH]c3ccc(Br)cc23)-c2ccc(Cl)cc21)N1CCNCC1 | Trypanothione synthetase | enzyme activity, inhibitor, absorbance | 30 µM | 17.1
CCCCCC(NN)c1nnnn1Cc1ccc2c(c1)OCO2 (stereo not shown) | EAPA | enzyme activity, inhibitor | 200 µM | 32.8
O=C(CN1C(=O)Cc2c([nH]c3ccc(Br)cc23)-c2ccc(Cl)cc21)N1CCN(c2ncccn2)CC1 | Trypanothione synthetase | enzyme activity, inhibitor, absorbance | 30 µM | 40.6
CS(=O)(=O)O.c1cc2c(cc1C1CCCCC1)c1c3n2CCNC3CCC1 (stereo not shown) | Trypanothione synthetase | enzyme activity, inhibitor, absorbance | 25 µM | 28.9
O=C(CN1C(=O)Cc2c([nH]c3ccc(Br)cc23)-c2ccc(Cl)cc21)NCCN1CCNCC1 | Trypanothione synthetase | enzyme activity, inhibitor, absorbance | 30 µM | 7.9
COc1cc(NC(C)=O)c(Cl)cc1C(=O)Nc1nccs1 | TACR1 | cell-free assay | 10 µM | -2.9
Cc1ccc(Nc2nccc(N(C)c3ccc4c(C)n(C)nc4c3)n2)cc1S(N)(=O)=O | SIK1 | enzyme activity, inhibitor | 10 µM | 69
CCCC(NN)c1nnnn1Cc1ccccc1 (stereo not shown) | EAPA | enzyme activity, inhibitor | 200 µM | 3
CN(Cc1ccc(NC(=O)C2=Cc3cc(-c4ccc(OCCCCCCCF)cc4)ccc3CCC2)cc1)C1CCOCC1 | Tmem97 | ligand displacement, radioligand | 10 µM | 17
O=C(O)c1ncccc1O | Stromelysin-1 (MMP3, Homo sapiens, UniProt P08254) | enzyme activity, inhibitor | 1 mM, pH 6 | ~50
CNC(=O)[C@@]12C[C@@H]1[C@@H](n1cnc3c(NC)nc(C#Cc4ccc(Cl)s4)nc31)[C@H](O)[C@@H]2O | Tmem97 | ligand displacement, radioligand | 10 µM | 60 to 70
